High-throughput results (PubChem BioAssay)
Compounds with a hit are over-represented: about 2.8% of the library has one in this group of screens.
PAFAH2 inh: inhibitors of human PAFAH2 | recombinant PAFAH2, FP-rhodamine activity probe, fluorescence polarization | 0.99% of 340,000 active | inhibition, % at 3.39 µM | AID 492956;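 active = inhibition above the mean over all tested compounds plus 3 SD, cut at about 30% in these data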;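 also: inhibitors block probe labeling of enzyme so polarization drops; 0% = enzyme with DMSO and 100% = wells lacking PAFAH2 protein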
PAFAH1B2 inh: PAFAH1B2 (human) inhibition | P68402 | recombinant PAFAH1B2, FP-rhodamine activity probe, fluorescence polarization | inhibition, % at 3.39 µM | 1.2% of 340,000 active | AID 492953;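 active = inhibition above the mean of all tested compounds plus 3 SD, cut at about 24% in these data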;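 also: 0% = enzyme with DMSO and 100% = wells lacking PAFAH1B2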
PAFAH1B3 inh: blocks human PAF acetylhydrolase 1B catalytic subunit 3. Q15102. recombinant PAFAH1B3, FP-rhodamine probe, fluorescence polarization. inhibition, % at 3.39 µM. 0.28% of 340,000 active. AID 492972;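 active = inhibition above the screen-wide average of all tested compounds plus 3 SD, cut at about 25% in these data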;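 also: 0% = enzyme with DMSO only and 100% = wells lacking PAFAH1B3 protein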
mABHD4 FP: ABHD4 (mouse) inhibition, primary FP screen. Q8VD66. purified mABHD4, FP-Rh probe fluorescence polarization. inhibition, % at 8.92 µM. 0.54% of 370,000 active;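 active = inhibition exceeding the mean over every tested compound plus 3 SD, cut at about 30% in these data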;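 also: 0% = plate median of compound wells and 100% = S159A mutant with DMSO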
Target sequence (Q8VD66 whole entry, looked up): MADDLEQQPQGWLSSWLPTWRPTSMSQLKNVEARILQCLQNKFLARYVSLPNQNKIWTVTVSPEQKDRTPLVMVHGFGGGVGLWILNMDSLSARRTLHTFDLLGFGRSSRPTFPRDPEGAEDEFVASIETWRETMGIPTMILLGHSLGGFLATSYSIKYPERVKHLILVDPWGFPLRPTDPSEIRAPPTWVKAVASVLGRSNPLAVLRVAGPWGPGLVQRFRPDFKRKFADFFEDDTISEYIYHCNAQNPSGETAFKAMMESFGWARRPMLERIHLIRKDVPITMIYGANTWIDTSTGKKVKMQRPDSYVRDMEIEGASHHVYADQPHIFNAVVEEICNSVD
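Test system: mABHD4 protein | Buffer or medium: HEPES pH 7.0 buffer, 150 mM NaCl, 0.01% Pluronic F-127 | Probe or stimulus: FP-Rh fluorescent activity-based probe, added after compound pre-incubation | Timing: Pre-incubation 45 min, probe exposure 60 min, at 25 °C | Technique: Fluorescence polarization, excitation 525 nm, emission 598 nm, BODIPY TMR filters | Repeats: Single well per compound (singlicate)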
HTRA1 inh: inhibitors of human serine peptidase HTRA1; recombinant HTRA1, FP-rhodamine activity-based probe, fluorescence polarization; inhibition, % at 5.96 µM; AID 504803; 0.5% of 340,000 active; in the data active = inhibition above about 36%;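 also: 0% = enzyme with DMSO and 100% = wells lacking enzyme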
pPAFAH FP inh: pPAFAH (human) enzyme inhibition; Q13093; recombinant pPAFAH, FP-rhodamine probe fluorescence polarization; inhibition, % at 3.39 µM; 1.5% of 330,000 active;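 active = inhibition above the mean inhibition across the screen plus 3 SD, cut at about 25% in these data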;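 also: inhibitors block binding of the rhodamine activity-based probe so polarization drops; 0% = enzyme with DMSO and 100% = wells lacking pPAFAH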
Target sequence (Q13093 whole entry, looked up): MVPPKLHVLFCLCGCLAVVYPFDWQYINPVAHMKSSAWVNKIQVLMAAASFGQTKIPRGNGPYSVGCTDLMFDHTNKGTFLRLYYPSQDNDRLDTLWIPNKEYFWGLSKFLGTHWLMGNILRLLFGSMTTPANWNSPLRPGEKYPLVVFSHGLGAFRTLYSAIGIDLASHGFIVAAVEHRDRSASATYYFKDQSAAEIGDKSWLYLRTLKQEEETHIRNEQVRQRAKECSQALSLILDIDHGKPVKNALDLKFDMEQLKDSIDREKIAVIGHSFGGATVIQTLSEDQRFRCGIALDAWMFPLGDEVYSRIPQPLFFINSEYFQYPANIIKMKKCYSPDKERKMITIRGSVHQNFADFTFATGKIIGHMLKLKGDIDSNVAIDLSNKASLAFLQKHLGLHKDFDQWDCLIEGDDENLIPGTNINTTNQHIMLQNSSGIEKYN
PAFAH1B3 conf FP: confirmation of human PAFAH1B3 inhibitors. shares compounds with PAFAH1B3 inh. recombinant PAFAH1B3, FP-Rh activity-based probe, fluorescence polarization. inhibition, % at 3.39 µM. 30% of 390 active. AID 493032;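 active = average inhibition over triplicate runs above the hit cutoff set in the earlier primary screen, cut at about 25% in these data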;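 also: 0% = enzyme with DMSO and 100% = wells lacking PAFAH1B3 protein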
* marks the source's active call; other numbers are inactive results; . = not tested or not shown; ! = not active in a repeat.

SMILES | PAFAH2 inh | PAFAH1B2 inh | PAFAH1B3 inh | mABHD4 FP | HTRA1 inh | pPAFAH FP inh | PAFAH1B3 conf FP
S=C(Nc1ccc2nsnc2c1)N1CCCCCC1 | 15.0 | 8.9 | 32.1* | 1.1 | -0.1 | 1.8 | 9.8
O=C1Nc2c(Cl)cc(Cl)cc2C1=O | 13.2 | 15.8 | 43.3* | 0.4 | 27.0 | . | 23.3
COc1ccc(C=Nn2c(-c3ccc(F)cc3)n[nH]c2=S)c(OC)c1OC | . | . | . | -2.3 | . | . | .
CCOC(=O)C1(Cc2ccccc2)CCN(Cc2ccnc3ccccc23)CC1 | . | . | . | -5.6 | . | . | .
CCCc1cn(-c2ccc3c(c2)[C@]2(CC(=O)N(C)C2c2ccccc2)C(=O)N3CC(C)C)nn1 (stereo partly specified) | . | . | . | 1.6 | . | . | .
COc1ccc(NC(=O)c2cccc(N3C(=O)c4ccc(C(=O)Nc5ccc(OC)c(O)c5)cc4C3=O)c2)cc1O | -4.6 | 12.2 | 26.1* | 20.1 | 3.8 | 4.8 | 16.7
COc1ccc(CN(C)CC#Cc2ccccc2)c(OC)c1 | . | . | . | -3.8 | . | . | .
Nc1c(O)cccc1C(=O)O | 2.7 | 4.0 | 29.8* | 19.8 | 8.8 | 11.8 | 10.0
CC(=O)N(C1=C(N2CCOCC2)C(=O)c2ccccc2C1=O)c1ccc(C(=O)O)cc1 | 3.2 | 5.4 | 25.8* | -1.7 | 12.7 | -3.0 | 15.6
O=C(OCc1nnc(-c2ccccc2)o1)c1ccc(Br)o1 | 9.3 | 2.1 | -3.8 | -1.8 | -0.2 | 10.5 | .
COc1cccc(/C=N/NC(=O)c2ccc([N+](=O)[O-])cc2Cl)c1O | 10.1 | 3.1 | 27.3* | 14.1 | 6.1 | 6.0 | 14.8
COc1cc(NCCCNC(C)C)c2nccc(C)c2c1 | -0.3 | 12.5 | 40.2* | 16.7 | 18.1 | . | 13.2
COc1ccc2nc(NNC(=O)c3cc(=O)c4ccccc4o3)sc2c1 | 11.4 | 2.7 | 28.8* | 18.2 | 32.5 | 24.2 | 22.8
C=CC(=O)Nc1sc2c(c1C(N)=O)CCCC2 | 3.0 | -1.2 | 31.6* | -3.8 | -4.8 | -2.9 | 29.7*
COc1ccc(OC)c(Nc2nc(-c3sc(NC(=O)c4ccccc4)nc3C)cs2)c1 | . | . | . | . | . | 6.4 | .
COC(=O)c1cc(-c2cccc(OCc3ccccc3)c2)c(=O)n2c1CCC2 | . | . | . | -11.9 | . | . | .
Cc1ccccc1NC(=O)Cn1c(NCC(C)O)nc2ccccc21 (stereo unspecified) | -1.7 | -3.8 | -2.4 | 1.5 | -0.5 | -2.1 | .
COc1ccc(C(=O)C[n+]2ccccc2/C=N/O)cc1 | 7.6 | 5.4 | 25.9* | -1.5 | 0.7 | 2.2 | 17.7
O=C1C(c2ccccc2)=[N+]([O-])c2ccccc21 | 17.8 | 4.9 | 28.0* | 9.8 | -11.5 | 5.5 | 13.0
O=C(NC1(O)C(=O)c2ccccc2C1=O)c1ccccc1 | 15.9 | 9.2 | 36.5* | 4.2 | 14.5 | 2.5 | 37.2*
CCCc1cc(=O)[nH]c(SCC(N)=O)n1 | 5.4 | 5.5 | -0.1 | -4.7 | 7.4 | 1.4 | .
CCCOc1cc2c(C#N)c(N3CCCC3)nc(N)c2c(N)n1 | 14.6 | 9.9 | 28.2* | 1.4 | 16.7 | 6.8 | 14.6
COc1ccc(C(=O)c2nccc3cc(OC)c(OC)cc23)cc1OC | 11.6 | 10.2 | 56.5* | . | 15.3 | 4.8 | 8.1
Cc1cnc(C(=O)OCC(=O)Nc2ncc(Cl)cc2Cl)cn1 | 11.0 | 7.0 | -0.4 | 13.5 | 13.7 | 3.2 | .
O=C(O)c1ccc(NC2=C(N3CCOCC3)C(=O)c3ccccc3C2=O)cc1 | 11.2 | 7.7 | 27.2* | 6.2 | 5.1 | -7.0 | 12.9
SMILES | PAFAH2 inh | PAFAH1B2 inh | PAFAH1B3 inh | mABHD4 FP | HTRA1 inh | pPAFAH FP inh | PAFAH1B3 conf FP
C=CCOc1ccc(Br)cc1/C=C1/SC(=Nc2ccc(C(=O)O)cc2)NC1=O | 0.2 | 9.9 | 31.1* | -35.7 | -21.6 | . | 21.5
CC(=O)N(/N=C1\Sc2ccccc2C1=O)c1ccccc1 | 10.5 | 13.5 | 43.6* | -0.5 | 3.1 | . | 61.8*
CC(=O)c1c(C)[nH]c(C(=O)Nc2ccc(Cl)c(S(=O)(=O)N(C)C)c2)c1C | -9.7 | 5.4 | 10.8 | 1.0 | -21.9 | -3.4 | .
CC(=O)N(/N=C1\Sc2ccccc2C1=O)c1ccccc1C | 3.8 | 5.5 | 40.9* | -4.4 | -16.7 | -2.8 | 54.5*
CCc1ccccc1OCC(=O)Nc1cccc(S(=O)(=O)N2CCCC2)c1 | -4.0 | 4.1 | 4.2 | 0.9 | -24.1 | . | .
O=C(COC(=O)Cc1cccs1)NCC(=O)Nc1ccc(F)cc1 | 1.2 | 7.3 | 41.5* | 0.2 | -1.3 | 4.7 | 8.0
CO[C@H]([C@H](C)/C=C/N(C)C=O)[C@@H](C)C(=O)CC[C@H](C)[C@H](O)[C@H](C)[C@H]1OC(=O)/C=C/C(C)=C/C[C@H](O)C[C@@H]2C=CC[C@@H](C[C@H](OC)C(C)(O)[C@@H](OC)C[C@@H](OC)[C@@H]1C)O2 (stereo partly specified) | . | . | . | 1.1 | . | . | .
O=C1NNC(c2ccccc2)=N/C1=C\c1ccccc1Cl | 5.9 | 8.6 | 5.9 | 3.3 | -15.9 | . | .
COc1cc(/C=C2\S/C(=N/S(=O)(=O)Cc3ccccc3)NC2=O)c([N+](=O)[O-])cc1OC | 9.8 | 13.9 | 9.9 | 5.2 | -5.2 | 19.8 | .
CCOc1ccc(OCCCC(=O)Nc2nc3ccccc3[nH]2)cc1 | -2.4 | 1.6 | 5.0 | 2.0 | -0.2 | -1.0 | .
O=C1NC(c2ccccc2)C(c2ccccc2)N1 (stereo unspecified) | 11.7 | 5.1 | 50.5* | -5.2 | -6.2 | . | 39.5*
COCCNC(=S)Nc1ccc2nsnc2c1 | 20.3 | 18.5 | 69.1* | 1.6 | 3.9 | 0.6 | 3.6
CCOc1ccc(CNC(=S)N/N=C\c2ccc([N+](=O)[O-])cc2)cc1 | 3.8 | -5.0 | 5.3 | -2.0 | 2.5 | 4.0 | .
Cc1ccc(S(=O)(=O)NNC(=O)CCC(=O)Nc2ccc(C)cc2C)cc1 | -9.2 | 0.4 | 1.2 | 2.6 | 2.7 | 3.1 | .
Cc1cc2cc(CNC(=O)Nc3ccccc3)ccc2n1C | 3.6 | 4.9 | 30.2* | 2.7 | 33.5 | 11.5 | 8.0
S=C(Nc1ccc2nsnc2c1)NC1CCCCC1 | 6.0 | 14.6 | 56.2* | -5.0 | 1.2 | 8.4 | 2.0
CCc1ccc(NC(=O)NNC(=O)c2ccc3ccccc3c2O)cc1 | -6.0 | 12.3 | 36.3* | 5.9 | 10.5 | . | 74.0*
COC(=O)[C@]12C[C@H](CC(=O)N3CCC(c4ccccc4)CC3)C(=O)N(Cc3ccc(Cl)cc3Cl)C1=C[C@H](C1CCCC1)O[C@@H]2C | . | . | . | -8.0 | . | . | .
COC(=O)N/N=C1/C/C(=N\NC(=O)OC)c2ccccc21 | 18.3 | 2.9 | 38.4* | 5.7 | 7.5 | 3.7 | 16.3
COc1cc(NCc2ccccc2)c2ncn(C(C)C)c2c1 | 3.6 | 4.9 | 2.6 | 7.2 | 1.1 | 8.6 | .
CC(=O)c1ccc(NC2=C(N3CCOCC3)C(=O)c3ccccc3C2=O)cc1 | 24.5 | 3.5 | 30.7* | 2.8 | 8.8 | -7.6 | 8.6
COc1cc2c(C#N)c(N3CCCC3)nc(N)c2c(N)n1 | 11.9 | 10.0 | 42.6*! | 3.2 | 6.8 | 8.2 | 10.7
O=C1C(=NO)CCc2ccccc21 | 18.2 | 11.8 | 37.4* | 21.9 | 25.9 | . | 23.3
CS(=O)(=O)N1CCc2cc(-c3csc(NC(=O)Cc4cccs4)n3)ccc21 | -5.8 | 3.4 | 36.1* | -23.9 | -19.8 | 16.1 | 5.0
Cc1ccc(/C=C2\SC(=S)N(CCCC(=O)Nc3ccccc3C(=O)O)C2=O)cc1 | 29.5 | 18.8 | 2.7 | 3.2 | -2.5 | 1.0 | .
